# Compound activity deposited in PubChem BioAssay by Broad Institute.
# This is a sample that favours compounds with a hit; in the whole collection about 1.4% have one here.
# GSIS activator – GLuc luminescence reporter in INS-1E cells, primary screen for activators of glucose-dependent secretion of insulin; INS-1E GLuc reporter insulin secretion, 2-3 h; activation, % at 16.6 µM; actives 0.61% (n = 370,000); AID 743287, 2014;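 active = lowest replicate activation of at least 40%, so every replicate reaches that level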;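 also: 0% = median of neutral control wells and 100% = median of IBMX positive control wells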
# FN deposit inh – inhibitors of fibronectin matrix deposition, primary screen, AH1F cells, Alexa488-fibronectin fluorescence, plate reader. AH1F fibroblasts, overnight. inhibition, % at 12.6 µM. actives 0.086% (n = 350,000). AID 743247, 2014;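 active = mean inhibition across replicates of 30% or more, regardless of how many single replicates reach that level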;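 also: positive control wells lacked labelled fibronectin entirely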
#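 Material: AH1F fibroblast monolayer depositing Alexa488-labelled fibronectin into matrix | Input: 10000 AH1F cells/well | Medium: DMEM plus 2% serum, read in PBS | Reagent: Alexa488-fibronectin, 24 nM final in well | Compound dosing: One dose per compound, pinned | Schedule: 1 h adhesion, overnight exposure | Measured by: Fluorescence at 485 nm excitation, 525 nm emission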
# ERp5 inh – inhibitors of ERp5-driven insulin aggregation, primary screen, biochemical, turbidity, absorbance 650 nm, single point; actives 0.05% (n = 350,000); 90 min; AID 651711, 2012; Protein disulfide-isomerase A6 (Homo sapiens), Q15084; inhibition, % at 9.99 µM;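 active = mean replicate inhibition above about 25%, with every replicate also reaching it, limit read from the data, passing the limit was not always enough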
# Target sequence (Q15084 whole entry, looked up): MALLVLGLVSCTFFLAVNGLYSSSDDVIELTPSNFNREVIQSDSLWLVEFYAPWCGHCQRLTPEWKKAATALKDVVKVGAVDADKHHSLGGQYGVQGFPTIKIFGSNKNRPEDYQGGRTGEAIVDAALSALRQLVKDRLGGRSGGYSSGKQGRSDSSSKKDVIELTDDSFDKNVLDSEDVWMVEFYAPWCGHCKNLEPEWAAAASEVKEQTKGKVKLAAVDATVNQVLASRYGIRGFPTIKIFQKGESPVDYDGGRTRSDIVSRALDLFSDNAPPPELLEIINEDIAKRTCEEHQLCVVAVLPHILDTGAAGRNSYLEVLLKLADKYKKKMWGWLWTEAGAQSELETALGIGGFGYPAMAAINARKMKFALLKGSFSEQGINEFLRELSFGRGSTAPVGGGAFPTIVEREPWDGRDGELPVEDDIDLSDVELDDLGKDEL
# PDI inh – inhibitors of human PDI, primary screen, biochemical, turbidity, single point, plate reader; Protein disulfide-isomerase (Homo sapiens), P07237; PDI insulin aggregation turbidity, A650, 90 min; inhibition, % at 10 µM; actives 0.052% (n = 350,000);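 active = mean inhibition across replicates of 30% or more, whatever share of single replicates reach that level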
# Env fusion inh – inhibitors of HIV-1 Env-driven cell-cell fusion, primary screen, HeLa-JRFL effector, CEM21 target cells, luciferase | inhibition, % at 12.3 µM | actives 1.1% (n = 360,000) | AID 651610, 2012;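 active = mean replicate inhibition score of at least 50 and every replicate individually at or above 50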;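 also: 0% = plate neutral controls and 100% = maraviroc near 300 nM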
# Active calls of the source: *; i = inactive; / = no result given; ! = not confirmed by another sample; [ ] = dose if it differs, or a comment.
SMILES,GSIS activator,FN deposit inh,ERp5 inh,PDI inh,Env fusion inh
COc1ccc(OCC(=O)Nc2ccccc2N2CCCCC2)cc1,-25.6,/,0.9,20.5,74.2*
C[C@@H]1CN([C@@H](C)CO)S(=O)(=O)c2ccc(-c3cncnc3)cc2O[C@H]1CN(C)C(=O)C1CCC1,0.6,/,-4.7,/,6.7[16.7 µM]
Cc1ccc(S(=O)(=O)Nc2ccc(C(=O)NCCCn3ccnc3)cc2)cc1[N+](=O)[O-],44.2*,5.9,-8.3,-13.3,/
NC(Cc1ccc(C(F)(F)F)cc1)c1csc(NC(=O)Nc2ccccc2Cc2ccccc2)n1 (stereo not given),10.0,-13.5,-3.9,2.3,82.0*
CCC(C)NC(=O)C1CCCN(C(=O)Nc2ccc(F)cc2)C1 (stereo not given),/,-1.2,/,0.3,56.7*
CC(C)C1CC(N(C)C)=CC(=S)N1 (stereo not given),-53.2,-9.3,3.3,/,58.3*
C=CCn1c(SCC(=O)NCc2ccc3c(c2)OCO3)nc2scc(-c3ccccc3)c2c1=O,/,0.4,/,3.0,119.4*
Cc1cccc2nc(-c3ccco3)c(Nc3ccccc3)n12,41.0*,-1.1,8.3,7.9,3.9
OC(c1ccccc1)(c1ccccc1)C1CCN(CCCOc2cccc(OC(F)(F)F)c2)CC1,159.9*,1.2,3.5,/,29.3
CCCC(=O)Nc1ccc2c(c1)C(=O)N(C)C[C@H](OC)[C@@H](C)CN(CC1CCOCC1)[C@H](C)CO2,12.6,-5.8,/,/,/
c1ccc(CN2C[C@@H]3N[C@H](C2)C3c2ccc(-c3ccccc3)cc2)cc1 (stereo not given in full),-16.6,-9.7,-2.7,/,/
N#CC1=C(N)Oc2c(ccc3cccnc23)C1c1ccccc1 (stereo not given),16.3,36.1*,7.9,-3.7,13.0
Cc1nc2nc(C)c(CCC(=O)N3CCN(c4ccccn4)CC3)c(C)n2n1,11.0,-2.5,/,-2.2,-4.8
Cc1noc(C)c1NC(=O)Nc1ccc2c(c1)C(=O)N([C@@H](C)CO)C[C@@H](C)[C@H](CN(C)Cc1ccncc1)O2,22.9,/,8.7,/,/
CC[C@]12c3[nH]c4ccccc4c3CCN1C(=O)C(CC(=O)NCc1ccc(OC)c(OC)c1)C[C@@H]2C(=O)N1CCN(C(=O)C2CC2)CC1 (stereo not given in full),1.0,-3.3,-1.8,-1.1,60.8*
CCCCCCn1c(N(CC)CC)nc2c1c(=O)[nH]c(=O)n2C,61.9*,/,/,-4.4,/
COc1ccccc1-c1cnc2c(c1)C(=O)N([C@H](C)CO)C[C@@H](C)[C@@H](CN(C)C(C)=O)O2,42.5*,/,1.2,/,-34.0[16.7 µM]
CC(=O)N1[C@@H](CO)[C@@H](c2ccccc2)C12CN(S(=O)(=O)c1ccccc1)C2,5.3,-8.6,0.1,/,/
CC(C)CCN1CCN=C1Nc1ccccc1,8.5,-2.9,0.0,-0.2,59.8*
CC(C)(C)OC(=O)C1=CC[C@@H](c2ccc(Cl)c(Cl)c2)N(S(=O)(=O)c2ccc(F)cc2)[C@H]1c1cccc(F)c1,1.7,1.7,-0.9,/,92.7*
C[C@@H]1ON(C)[C@H]2C[C@H]3c4[nH]c5cccc(Br)c5c4CCN3C(=O)[C@@H]12,125.4*,11.4,4.3,/,15.3
O=S(=O)(N[C@H]1CC[C@@H](CCn2cc(-c3cccnc3)nn2)O[C@H]1CO)c1ccc(Cl)cc1,9.5,8.6,3.0,/,3.1[16.7 µM]
O=C(CN1C(=O)c2ccccc2S1(=O)=O)c1ccc(Cl)cc1Cl,7.1,0.3,-6.0,3.2,62.0*
CCCN(C)C[C@H]1OCCCC[C@@H](C)Oc2ccc(NC(=O)Nc3ccccc3)cc2C(=O)N([C@@H](C)CO)C[C@H]1C,-5.4,10.3,-0.8,/,13.1[16.7 µM]
CCN(CC)c1ccc(C(=O)NNC(=O)CCNC(=O)c2ccccc2)cc1,/,-3.2,0.1,-1.3,/
SMILES,GSIS activator,FN deposit inh,ERp5 inh,PDI inh,Env fusion inh
CN1/C(=C\C(=S)Nc2ccccc2)C(C)(C)c2ccccc21,-29.4,0.1,-4.8,2.9,52.9*
Cn1cc(CC(=O)Nc2ccc(Oc3cccnc3)cc2)c2ccccc21,-0.9,5.4,-7.6,/,8.4
N#Cc1ccc(-c2ccc(C3[C@H]4CNC[C@@H]3N4S(=O)(=O)c3ccc(-c4ccccc4)cc3)cc2)cc1 (stereo not given in full),12.3,11.0,5.0,/,/
Cn1c(C(=O)N2CCN(c3nc4ccccc4s3)CC2)cc2sccc21,8.7,-2.7,/,2.8,70.9*
O=S(=O)(c1cc(F)ccc1F)N1CCC2(CC1)OCCO2,14.9,/,-3.5,5.4,59.7*
COc1ccc(C(C(=O)NC2CCCC2)N(C(=O)c2ccco2)c2ccc(OC)c(OC)c2)cc1 (stereo not given),/,0.3,/,1.5,-381.5
COc1ccc(Nc2nc(N)c([N+](=O)[O-])c(NCCO)n2)cc1,3.0,6.4,1.1,8.6,-47.1
COc1ccc(CCN(Cc2cccs2)S(=O)(=O)c2ccc(-n3cnnn3)cc2)cc1OC,/,-2.3,/,-10.0,86.4*
COc1ccccc1NS(=O)(=O)c1ccc2oc(SCc3ccc(C#N)cc3)nc2c1,-7.8,2.1,/,-7.6,58.2*
C[C@H](CO)N1C[C@H](C)[C@@H](CN(C)C(=O)Nc2ccnc(N3CCOCC3)c2)OCc2cnnn2CCCC1=O,2.7,3.0,2.0,2.1,-1.1
C[C@@H]1CN([C@@H](C)CO)C(=O)CCCn2nncc2CO[C@H]1CN(C)S(=O)(=O)c1ccc(Oc2ccccc2)cc1,13.3,12.4,-3.2,0.6,-11.5
C[C@H](CO)N1C[C@H](C)[C@@H](CN(C)S(=O)(=O)c2ccc(Oc3ccccc3)cc2)OCc2cnnn2CCCC1=O,6.8,6.1,89.2*!,18.7,23.6[16.7 µM]
C[C@H]1CN([C@@H](C)CO)C(=O)c2cc(C#CC(C)(C)O)cnc2O[C@H]1CN(C)Cc1cncnc1,-5.1,-1.8,-0.4,/,-17.9[16.7 µM]
O=C(C[C@@H]1C/C=C/CC[C@@H](Cc2ccc(F)cc2)C(=O)O[C@H](c2ccccc2)CNC1=O)NCCO,-10.9,-8.8,5.2,-0.7,83.0*
C/C(=N\NC(=O)c1cc(C)nc2ccccc12)c1ccncc1,1.8,/,5.0,-11.3,-6.6
COc1ccccc1CN1[C@H](C(=O)NCCc2ccncc2)[C@@H](CO)[C@@H]2Cn3c(cccc3=O)[C@@H]21,8.1,/,4.2,/,11.9[16.7 µM]
C[C@H]1CN([C@@H](C)CO)C(=O)c2cc(-c3ccccc3)cnc2O[C@@H]1CN(C)C(=O)c1cccc(F)c1,-1.2,37.7*,/,/,12.1[16.7 µM]
CC(=O)N(C)c1ccc(OCC(O)Cn2c(C)nc3ccccc32)cc1 (stereo not given),-14.5,5.9,-3.0,2.4,-11.5
CCN(CCn1cccn1)C(=O)CC1C(=O)NCCN1CC1CCCCC1 (stereo not given),-4.0,-6.0,-0.2,2.4,-4.8
C[C@H]1NC(=O)[C@@]2(C)[C@H](c3ccccc3)[C@H]3COc4ccccc4[C@@H]3N2C1=O,-2.4,-7.9,4.1,-0.8,92.2*
CCCCN(C)C(=O)c1oc2ccc(S(=O)(=O)N3CCCCCC3)cc2c1C,-31.5,0.5,/,-2.2,60.7*
CCCCN(C=O)c1c(CC)nc2ccc(C(=O)N(CC)CCN(C)C)cn12,11.1,-2.2,7.6,10.7,-9.6
